According to ChEMBL document CHEMBL4396943, “The tetrahydroxanthone-dimer phomoxanthone A is a strong inducer of apoptosis in cisplatin-resistant solid cancer cells” (Bioorg Med Chem, 2019):
Calls of active or inactive are those of the source. The calls are words filed in the database; no cut-off is given here.

Legend:
[1] = test system: A2780; assay: Antiproliferative activity against human A2780 cells assessed as reduction in cell viability incubated for 72 hrs by MTT assay; format: functional, cell-based; conditions: A2780, 72 h
How it was run: (§1)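 Cells seeded overnight in 96-well plates, then exposed to increasing concentrations (compound dissolved in DMSO, diluted in medium) for the stated time. MTT (5 mg/ml in PBS) added for 15 min, formazan dissolved in DMSO, absorbance read at 544 nm minus 690 nm background. IC50 = concentration giving 50% signal decrease. At least three independent experiments in triplicate.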

[2] = test system: KYSE-510; assay: Antiproliferative activity against human cisplatin resistant KYSE-510 cells assessed as reduction in cell viability incubated for 72 hrs by MTT assay; format: functional, cell-based; conditions: KYSE-510, 72 h; how it was run: as §1
[3] = test system: A2780; assay: Potency index, ratio of cisplatin IC50 to compound IC50 for antiproliferative activity in human A2780 cells assessed as reduction in cell viability incubated for 72 hrs by MTT assay; format: functional
How it was run: (§2)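 Cells seeded in 96-well plates overnight, exposed 72 h to increasing concentrations. MTT (5 mg/ml) added for 15 min, formazan dissolved in DMSO, absorbance read at 544 nm with 690 nm background subtracted. IC50 is the concentration reducing signal by 50%. Three independent experiments in triplicate. CisR sublines made by weekly intermittent cisplatin exposure for 24–30 weeks.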

[4] = Potency index, ratio of cisplatin IC50 to compound IC50 for antiproliferative activity in human Cal27CisR cells assessed as reduction in cell viability incubated for 72 hrs by MTT assay; format: functional; how it was run: as §2
[5] = test system: KYSE-510; assay: Potency index, ratio of cisplatin IC50 to compound IC50 for antiproliferative activity in cisplatin resistant human KYSE-510 cells assessed as reduction in cell viability incubated for 72 hrs by MTT assay; format: functional; how it was run: as §2
[6] = test system: A2780cisR; assay: Antiproliferative activity against human A2780cisR cells assessed as reduction in cell viability incubated for 48 hrs by MTT assay; format: functional, cell-based; how it was run: as §1
[7] = test system: A2780cisR; assay: Ratio of IC50 for antiproliferative activity in human A2780cisR cells assessed as reduction in cell viability incubated for 24 hrs by MTT assay to IC50 for antiproliferative activity in human A2780cisR cells assessed as reduction in cell viability incubated for 72 hrs by MTT assay; format: functional
How it was run: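 MTT assay as for the viability IC50s (overnight seeding, MTT 15 min, DMSO solubilisation, 544/690 nm), with PXA incubation for 24 h versus 72 h. IC50 is the concentration giving a 50% signal decrease. At least three independent experiments.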

[8] = test system: A2780; assay: Cell cycle arrest in human A2780 cells assessed as accumulation at G1 phase at 10 uM incubated for 24 hrs by propidium iodide staining based flow cytometry (reference value: 61.8%); format: functional
How it was run: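 After 24 h exposure, cells washed in ice-cold PBS. About 2 million cells fixed in cold 70% ethanol at −20 °C for at least 24 h. Stained with 0.1% Triton X-100, 200 µg/ml RNase A and 20 µg/ml propidium iodide in PBS, 15 min at 37 °C in the dark. DNA content read by flow cytometry with doublet discrimination. Medium as untreated control, paclitaxel as G2/M control. Three independent experiments.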

[9] = test system: A2780; assay: Induction of apoptosis in human A2780 cells assessed as accumulation in subG1 phase at 1 uM incubated for 24 hrs by propidium iodide staining based flow cytometry (reference value: 10%); format: functional
How it was run: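 Cells plated in 24-well plates (about 100,000/well) for one day, then treated 24 h. Where used, caspase inhibitor Q-VD-OPh (20 µM) was added 1 h before. Cells lysed in hypotonic buffer (0.1% sodium citrate, 0.1% Triton X-100, 100 µg/ml propidium iodide) overnight at 4 °C in the dark. Sub-G1 fraction read by flow cytometry. Medium control, cisplatin positive control.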

[10] = test system: A2780cisR; assay: Induction of apoptosis in human A2780cisR cells assessed as depolarization of mitochondrial membrane potential incubated for 1 hr by TMRE staining based flow cytometry; format: functional, cell-based
How it was run: (§3)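 Cells seeded overnight; complete medium swapped for FBS-free medium just before treatment to avoid TMRE ester cleavage. Exposure to PXA for 1 h, 2 h or 24 h. TMRE staining 20 min, cells collected by trypsinisation, ΔΨm read by flow cytometry. Medium served as negative control, 20 µM CCCP as positive control. Mean ± SEM reported.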

[11] = test system: A2780; assay: Induction of apoptosis in human A2780 cells assessed as increase in intracellular calcium level at 10 to 30 uM incubated for 30 mins in presence of 1 mM extracellular calcium by fluorimetry; format: functional, cell-based
How it was run: (§4)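 Cells seeded in 96-well plates overnight, washed twice with Krebs-HEPES buffer, loaded 1 h at 37 °C in the dark with Oregon Green BAPTA-1 AM (final 3 µM) and Pluronic F-127. Buffer replaced, PXA added, fluorescence at 544 nm recorded for 30 min, with or without 1 mM extracellular Ca2+. Three experiments, mean ± SEM.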

[12] = test system: A2780cisR; assay: Induction of apoptosis in human A2780cisR cells assessed as increase in intracellular calcium level at 10 to 30 uM incubated for 30 mins in presence of 1 mM extracellular calcium by fluorimetry; format: functional, cell-based; how it was run: as §4
[13] = test system: J82; assay: Induction of apoptosis in cisplatin resistant human J82 cells assessed as increase in activation of caspase 3/7 at 30 uM incubated for 24 hrs by hoechst 33342 staining based fluorescence microscopy (reference value: 0.5%); format: functional
[14] = test system: A2780; assay: Induction of apoptosis in human A2780 cells assessed as decrease in cIAP expression at 5 uM incubated for 24 hrs by proteome profiler analysis; format: functional, cell-based
How it was run: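 A2780 cells treated 24 h with 5 µM, then apoptosis-related proteins read on an antibody array (Proteome Profiler human apoptosis array) per kit instructions.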

[15] = test system: A2780cisR; assay: Induction of apoptosis in human A2780cisR cells assessed as decrease in cIAP expression at 5 uM incubated for 24 hrs by proteome profiler analysis; format: functional, cell-based
How it was run: (§5)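 A2780 and A2780CisR cells treated 24 h with 5 µM PXA; apoptosis-related proteins profiled with a human apoptosis antibody array following kit instructions.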

[16] = test system: A2780cisR; assay: Induction of apoptosis in human A2780cisR cells assessed as decrease in claspin expression at 5 uM incubated for 24 hrs by proteome profiler analysis; format: functional, cell-based; how it was run: as §5
[17] = test system: A2780cisR; assay: Induction of apoptosis in human A2780cisR cells assessed as plasma membrane damage at 1 to 10 uM incubated for 24 hrs by propidium iodide staining based flow cytometry; format: functional, cell-based
How it was run: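 Cells exposed to PXA for 24 h, trypsinised, pelleted at 4 °C, stained with 100 µg/ml propidium iodide, diluted in sheath fluid and read by flow cytometry. Positive control was 0.2% Triton X-100 (20 min). Three experiments, mean ± SEM.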

[18] = test system: J82; assay: Induction of apoptosis in cisplatin resistant human J82 cells assessed as depolarization of mitochondrial membrane potential incubated for 2 hrs by TMRE staining based flow cytometry; format: functional, cell-based
How it was run: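 Cells seeded overnight; medium switched to FBS-free just before treatment to avoid TMRE ester cleavage. Exposure 1 h, 2 h or 24 h, then TMRE staining for 20 min. Cells trypsinized, centrifuged at 4 °C and read by flow cytometry. Medium as negative control, 20 µM CCCP as positive control. […]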

[19] = test system: A2780cisR; assay: Induction of apoptosis in human A2780cisR cells assessed as depolarization of mitochondrial membrane potential after 24 hrs by TMRE staining based flow cytometry; format: functional, cell-based; how it was run: as §3

CC(=O)OC[C@]12Oc3c(-c4ccc(O)c5c4O[C@@]4(COC(C)=O)C(=C(O)C[C@@H](C)[C@H]4OC(C)=O)C5=O)ccc(O)c3C(=O)C1=C(O)C[C@@H](C)[C@H]2OC(C)=O [PHOMOXANTHONE A]
IC50 ([1]; read-out: IC50): 580 nM | IC50 ([1]; read-out: pIC50 (converted)): 575 nM | IC50 [2]: 790 nM | Ratio IC50 [3]: 7 | Ratio IC50 [4]: 2 - 10 | Ratio IC50 [5]: 2 - 10 | IC50 ([6]; read-out: IC50): 1180 nM | IC50 ([6]; read-out: pIC50 (converted)): 1170 nM | Ratio IC50 [7]: 1.4 | Activity [8]: 78.9% | Activity [9]: 42% | Activity [10]: Dose-dependent effect | IC50 [10]: 1250 nM | Activity [11]: Active | Activity [12]: Active | Activity [13]: 90% | Activity [14]: Active | Activity [15]: Active | Activity [16]: Active | Activity [17]: inactive | Activity [18]: Dose-dependent effect | IC50 ([18]; J82, 2 h): 2750 nM | Activity [19]: Dose-dependent effect
